We go through three compounds from ChEMBL document CHEMBL4251665, “Ca2+-Signal Transduction Inhibitors, Kujiol A and Kujigamberol B, Isolated from Kuji Amber Using a Mutant Yeast” (J Nat Prod, 2018).

Calls of active or inactive are those of the source. The calls are words filed in the database; no cut-off is given here.

The subject of one assay is WI-38. Put plainly: Cytotoxicity against human WI38 cells after 48 hrs by MTT assay. It counts as cell-based. The conditions noted are these: WI-38, 48 h. The essentials:
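WI-38 human diploid lung fibroblasts cultured in DMEM at 5 × 10^3 cells/well, then tested for cytotoxicity.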

Assay [1] concerns the target T1, Glycogen synthase kinase-3 beta (Homo sapiens, UniProt P49841). Put plainly: Inhibition of human GSK-3beta using peptide substrate.
Another assay concerns HL-60. The assay can be described thus: Cytotoxicity against human HL60 cells after 48 hrs by MTT assay. It counts as cell-based. The settings on record: HL-60, 48 h. The essentials:
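HL60 cells grown in RPMI 1640 with 10% heat-inactivated FBS and penicillin (50 units/mL)–streptomycin (50 μg/mL). Exposed to samples for 48 h at 37 °C, humidified, 5% CO2. Viability read by MTT assay; IC50 derived.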

For another assay, the system named is Saccharomyces cerevisiae. The assay can be described thus: Inhibition of calcium signal transduction pathway in Saccharomyces cerevisiae YNS17 assessed as growth restoration. It counts as functional, organism-based. The method, boiled down: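 Mutant S. cerevisiae YNS17 plate assay. Samples dissolved in MeOH and spotted on plates; growth-restored zones scored over 0.5 to 0.13 μg/spot. Positive control: FK506 at 2.5 ng/spot.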

For assay [2], the species on record is Homo sapiens. Put plainly: Inhibition of calcineurin (unknown origin) using DLDVPIPGRFDRRVpSVAAE as substrate by malachite green based colorimetric method.
The species entered for assay [3] is Homo sapiens. The assay can be described thus: Inhibition of calcineurin (unknown origin) at 200 uM using DLDVPIPGRFDRRVpSVAAE as substrate by malachite green based colorimetric method.
In assay [4] the target is T1, Glycogen synthase kinase-3 beta. Put plainly: Inhibition of human GSK-3beta at 200 uM using peptide substrate.
Target sequence in this assay (P49841 whole entry, looked up): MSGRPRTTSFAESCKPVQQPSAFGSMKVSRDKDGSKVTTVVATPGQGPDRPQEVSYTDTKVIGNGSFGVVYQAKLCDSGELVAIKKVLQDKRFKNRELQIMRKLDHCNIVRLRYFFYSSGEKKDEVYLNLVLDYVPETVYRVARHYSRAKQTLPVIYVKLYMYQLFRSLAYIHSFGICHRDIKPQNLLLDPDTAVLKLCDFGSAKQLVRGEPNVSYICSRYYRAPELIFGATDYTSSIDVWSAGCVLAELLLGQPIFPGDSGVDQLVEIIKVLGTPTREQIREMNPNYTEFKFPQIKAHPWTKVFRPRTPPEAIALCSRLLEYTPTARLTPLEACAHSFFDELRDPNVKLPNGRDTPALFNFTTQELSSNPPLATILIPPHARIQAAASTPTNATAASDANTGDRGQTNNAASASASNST

For the compound `Cc1ccc2c(c1CCC(C)C)CCC[C@]2(C)CO` [KUJIGAMBEROL], the IC50 with WI-38 is greater than 50 µM.
As to `Cc1ccc2c(c1)CC[C@H]1[C@@](C)(CO)CCC[C@]21C`, the results for the IC50 (with WI-38; in assay [1]; in the assay on HL-60) were greater than 50 µM, 178 µM and 7.1 µM, respectively. For the same compound, the inhibition entry (in assay [1]; in the assay on Saccharomyces cerevisiae; in the assay listed under Homo sapiens [2]) was “Dose-dependent effect” each time.
With `Cc1ccc2c(c1CCC(C)(C)O)CCCC2(C)C`, the IC50 with WI-38 is greater than 50 µM; in the assay on HL-60, 41.7 µM. For the same compound, the inhibition result (in the assay filed under Homo sapiens [3]; in assay [4]) was “inactive” throughout. For the same compound, in the assay with Saccharomyces cerevisiae, the inhibition result is “Dose-dependent effect”.
